Molecules are shown by their SMILES.

The subject of one series is SK-Mel-2 cells. The series can be described thus: Cellular uptake and distribution by confocal Raman microscopy of live cells. As to conditions: data not shown. It is filed as cell-based, Human.
A short description of series [1]: Circular dichroism spectroscopy, secondary structure in water/TFE solutions. It is filed as physicochemical. Conditions: 40 μM peptide, 25 °C, CDPro (average of CONTINLL, SELCON3, CDSSTR). The method, boiled down:
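Stock 20 mM in water (pH 7), stored at 4°C for ≤10 days and quantified by A280 (ε280 = 11,000 M−1.cm−1). CD recorded in a 1 mm quartz cell over 180–250 nm at 100 nm/min with 1 s response, 40 μM peptide, 25 °C. Eight scans averaged and background-corrected for water/TFE. Fractions from the CDPro SP37A reference set.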

Regarding `CC[C@H](C)[C@H](NC(=O)[C@H](CCCCN)NC(=O)[C@@H](NC(=O)[C@H](CCC(N)=O)NC(=O)[C@@H](N)CCCNC(=N)N)[C@@H](C)CC)C(=O)N[C@@H](Cc1c[nH]c2ccccc12)C(=O)N[C@@H](Cc1ccccc1)C(=O)N[C@@H](CCC(N)=O)C(=O)N[C@@H](CC(N)=O)C(=O)N[C@@H](CCCNC(=N)N)C(=O)N[C@@H](CCCNC(=N)N)C(=O)N[C@@H](CCSC)C(=O)N[C@@H](CCCCN)C(=O)N[C@@H](Cc1c[nH]c2ccccc12)C(=O)N[C@@H](CCCCN)C(=O)N[C@@H](CCCCN)C(N)=O` [penetratin-Fh], the “Peptide uptake by cells at 4°C” value with SK-Mel-2 cells (4°C, confocal Raman microscopy) is listed as “did not observe peptide uptake”. Besides, the “Concentration dependence of the rate of accumulation in cell nuclei” value with SK-Mel-2 cells (range 25–300 μM, RT) is “only weakly dependent on concentration”. Besides, the “α-helix structure (CD modeling)” value in series [1] (100% TFE) was determined as 25%. Moreover, in series [1] (100% water), the “Random coil character (CD modeling)” value amounted to 54%, the “α-helix structure (CD modeling)” value worked out at 3% and the “β-strand structure (CD modeling)” value came to 21%.

For the origin of these results see publication PMC2818876 (Journal of the American Chemical Society, 2010).
